Reference: ChEMBL document CHEMBL2202955, “Identification of Potent, Selective, Cell-Active Inhibitors of the Histone Lysine Methyltransferase EZH2” (ACS Med Chem Lett, 2012)

Key:
[1] = target: Histone-lysine N-methyltransferase EZH2 (Homo sapiens, UniProt Q15910); test: Inhibition of EZH2-mediated nuclear H3K27 methylation in human HCC1806 cells after 72 hrs by immunofluorescence analysis; format: cell-based
Method in brief: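 HCC1806 breast cancer cells were exposed to compound for 72 h. Nuclear H3K27me3 was quantified by an immunofluorescence imaging assay and normalized to total H3. Values are the mean of at least three independent replicates.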

[2] = target: EZH2/SUZ12/EED/RBBP7/RBBP4; test: Inhibition of PRC2 complex of FLAG-EZH2, EED, SUZ12, AEBP2 and RbAp48 using histone H3 peptide (21 to 44) as substrate and [3H]SAM after 30 mins; format: protein-complex assay; settings: read-out: Ki(app)

Sequence of Histone-lysine N-methyltransferase EZH2 (Q15910 whole entry): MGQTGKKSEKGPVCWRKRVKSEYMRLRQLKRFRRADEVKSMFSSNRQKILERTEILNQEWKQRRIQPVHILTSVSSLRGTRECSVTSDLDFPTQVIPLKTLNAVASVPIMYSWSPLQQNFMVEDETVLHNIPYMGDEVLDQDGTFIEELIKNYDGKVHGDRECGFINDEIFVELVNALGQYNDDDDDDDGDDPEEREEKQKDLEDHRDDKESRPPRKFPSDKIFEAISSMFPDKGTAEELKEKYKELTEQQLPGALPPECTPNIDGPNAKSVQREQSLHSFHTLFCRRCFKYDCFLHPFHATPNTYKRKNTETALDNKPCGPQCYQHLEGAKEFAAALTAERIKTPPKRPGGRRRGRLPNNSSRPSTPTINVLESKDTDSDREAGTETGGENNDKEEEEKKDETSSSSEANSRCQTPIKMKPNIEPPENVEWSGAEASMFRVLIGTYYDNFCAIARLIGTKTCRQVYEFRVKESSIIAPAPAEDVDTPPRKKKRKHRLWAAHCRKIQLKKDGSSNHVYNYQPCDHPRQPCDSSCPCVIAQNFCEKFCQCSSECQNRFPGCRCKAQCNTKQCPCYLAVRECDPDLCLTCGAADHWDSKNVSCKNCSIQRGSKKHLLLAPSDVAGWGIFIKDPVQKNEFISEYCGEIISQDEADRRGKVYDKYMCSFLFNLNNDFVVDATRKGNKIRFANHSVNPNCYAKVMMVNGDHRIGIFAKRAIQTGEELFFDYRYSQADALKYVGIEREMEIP

IC50 [1] [nM]	Ki [2] [nM]	SMILES
2000	14	Cc1cc(C)c(CNC(=O)c2cc(-c3ccnc(N4CCN(C)CC4)c3)cc3c2cnn3C(C)C)c(=O)[nH]1
2510	74	Cc1cc(C)c(CNC(=O)c2cc(C3CC3)cc3c2cnn3C(C)C)c(=O)[nH]1
